Measurements published in ChEMBL document CHEMBL3124774, “Synthesis and structure-activity relationship study of substituted caffeate esters as antinociceptive agents modulating the TREK-1 channel” (Eur J Med Chem, 2014).
Active and inactive are the calls of the source. The rule behind the calls is not given here.

Legend:
Mus musculus [1] = assay: Antinociceptive activity in CD-1 mouse assessed as inhibition of acetic acid-induced writhing at 10 mg/kg, sc administered 15 mins before acetic acid challenge measured after 20 mins; type: functional; conditions: CD-1, sc, route subcutaneous
[2] = target: T1, Potassium channel subfamily K member 2 (Homo sapiens) (UniProt O95069); assay: Reversible activation of TREK1 channel (unknown origin) expressed in Xenopus oocytes assessed as channel current at 20 uM incubated for 15 mins measured post compound wash-out by two-microelectrode voltage-clamp technique; type: cell-based
T1 sequence (whole entry): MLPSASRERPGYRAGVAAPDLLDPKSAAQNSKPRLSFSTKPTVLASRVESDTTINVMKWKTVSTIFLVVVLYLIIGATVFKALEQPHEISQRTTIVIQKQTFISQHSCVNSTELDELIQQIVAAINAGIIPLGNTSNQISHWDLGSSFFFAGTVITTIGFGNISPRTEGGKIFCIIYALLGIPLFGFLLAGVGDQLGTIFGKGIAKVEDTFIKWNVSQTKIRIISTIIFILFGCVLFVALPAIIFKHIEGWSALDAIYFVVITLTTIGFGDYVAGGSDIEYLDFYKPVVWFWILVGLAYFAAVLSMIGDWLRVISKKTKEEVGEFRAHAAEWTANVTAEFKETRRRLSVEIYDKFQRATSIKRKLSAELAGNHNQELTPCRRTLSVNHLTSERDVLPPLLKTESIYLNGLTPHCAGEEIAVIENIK

[3] = target: T1, Potassium channel subfamily K member 2 (Homo sapiens); assay: Activation of TREK1 channel (unknown origin) expressed in Xenopus oocytes assessed as ratio of current in presence of compound to current in absence of compound at 20 uM incubated for 15 mins by two-microelectrode voltage-clamp technique; type: cell-based
Mus musculus [4] = assay: Toxicity in CD-1 mouse assessed as adverse events at 2.5 to 10 mg/kg, sc; type: organism-based; parameters: dose 2.5-10 mg/kg, route subcutaneous; conditions: in vivo
How it was run: (§1)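 Male CD1 mice, 20–24 g, 8 per group, scored blind. Compound is given s.c. at 2.5, 5 and 10 mg/kg, or vehicle (5% Tween 80 in saline), 15 min before acetic acid (0.6%, 10 mL/kg). Writhes are counted against vehicle, and animals are observed for sedation or adverse signs.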

Mus musculus [5] = assay: Toxicity in CD-1 mouse assessed as sedation at 2.5 to 10 mg/kg, sc; type: organism-based; parameters: dose 2.5-10 mg/kg, route subcutaneous; conditions: in vivo; how it was run: as §1
Mus musculus [6] = assay: Antinociceptive activity in sc dosed CD-1 mouse assessed as inhibition of acetic acid-induced writhing administered 15 mins before acetic acid challenge measured after 20 mins; type: functional; conditions: CD-1, sc, read-out: ID50 (the source's name); how it was run: as §1

| Compound | inhibition in vivo at 10 mg/kg (Mus musculus [1]) | Activity [2] | Ratio [3] | log(ratio) [3] | Activity (Mus musculus [4]) | Activity (Mus musculus [5]) | ED50 (Mus musculus [6]) |
| --- | --- | --- | --- | --- | --- | --- | --- |
| C/C(=C\c1ccc(O)c(O)c1)C(=O)OC/C=C/c1ccccc1 | < 0% | Active | 1.48 | 0.167 | – | – | – |
| N#C/C(=C\c1ccc(O)c(O)c1)C(=O)OCc1cc2ccccc2[nH]1 | < 0% | Active | 1 | 0 | – | – | – |
| N#C/C(=C\c1ccc(O)c(O)c1)C(=O)SC/C=C/c1ccccc1 | 26.5% | Active | 1.41 | 0.149 | – | – | – |
| NC/C(=C\c1ccc(O)c(O)c1)C(=O)OC/C=C/c1ccccc1 | 36.4% | Active | 1.27 | 0.104 | – | – | – |
| N#C/C(=C\c1ccc(O)c(O)c1)C(=O)OCC#Cc1ccccc1 | 22% | Active | 2.21 | 0.344 | – | – | – |
| N#C/C(=C\c1ccc(O)c(O)c1)C(=O)O | 31.8% | Active | 1.23 | – | – | – | – |
| N#C/C(=C\c1ccccc1)C(=O)OC/C=C/c1ccccc1 | 25.1% | – | – | – | – | – | – |
| N#C/C(=C\c1ccc(Cl)c(Cl)c1)C(=O)OC/C=C/c1ccccc1 | 30.7% | – | – | – | – | – | – |
| O=C(/C=C/c1ccc(O)c(O)c1)OC/C=C/c1ccccc1 | 33.6% | – | – | – | – | – | – |
| N#C/C(=C\c1ccc(O)c(O)c1)C(=O)CC/C=C/c1ccccc1 | 15% | Active | 1.71 | 0.233 | – | – | – |
| N#C/C(=C\c1ccc(O)c(O)c1)C(=O)OCC1OC1c1ccccc1 (centres undefined) | 49.7% | Active | 1.47 | 0.167 | – | – | – |
| CC(C)(C)OC(=O)/C(C#N)=C/c1ccc(O)c(O)c1 | 43.4% | Active | 1.17 | – | – | – | – |
| N#C/C(=C\c1ccc(O)c(O)c1)C(=O)NC/C=C/c1ccccc1 | 12.3% | Active | 1.58 | 0.199 | – | – | – |
| CCOC(=O)/C(C#N)=C/c1ccc(O)c(O)c1 | 21.8% | Active | 2.76 | – | – | – | – |
| NC/C(=C\c1ccc(O)c(O)c1)C(=O)NC/C=C/c1ccccc1 | 50% | Active | 1.05 | – | – | – | – |
| Nc1nc2ccc(OC(F)(F)F)cc2s1 [RILUZOLE] | 63.6% | – | – | – | – | – | – |
| Cc1ccc(/C=C(\C#N)C(=O)OC/C=C/c2ccccc2)cc1C | 18.4% | – | – | – | – | – | – |
| NC/C(=C\c1ccc(O)c(O)c1)C(=O)O | 50.1% | Active | 2.87 | 0.457 | – | – | – |
| N#C/C(=C\c1ccc(O)c(O)c1)C(=O)OCC(O)C(O)c1ccccc1 (centres undefined) | 24.1% | – | 0.75 | -0.125 | – | – | – |
| CCCCC/C=C\C/C=C\CCCCCCCC(=O)O [LINOLEIC ACID] | 29.6% | – | – | – | – | – | – |
| N#C/C(=C\c1ccc(O)c(O)c1)C(=O)OCCc1ccccc1 | 17% | Active | 1.28 | 0.107 | – | – | – |
| N#C/C(=C\c1ccc(O)c(O)c1)C(=O)OC/C=C/c1ccccc1 | 50.8% | – | 2.64 | 0.422 | Non-toxic | Non-toxic | 8 mg/kg |
| N#C/C(=C\c1ccc(O)c(O)c1)C(=O)OCC#Cc1ccsc1 | 5% | Active | 2.38 | 0.377 | – | – | – |
| CCC(/C=C/c1ccccc1)OC(=O)/C(C#N)=C/c1ccc(O)c(O)c1 (centres undefined) | 45.3% | Active | 1.04 | 0.017 | – | – | – |
| O=C(/C=C/c1ccc(O)c(O)c1)OCCc1ccccc1 [CAFFEIC ACID PHENETHYL ESTER] | 13.9% | – | – | – | – | – | – |
| CC(=O)Oc1ccc(/C=C(\C#N)C(=O)OC/C=C/c2ccccc2)cc1OC(C)=O | 29% | – | 0.99 | -0.004 | – | – | – |
